Source: PMC3051377 (British Journal of Pharmacology, 2011)
Read-outs that look alike come from different tables or passages of the source.

Columns and labels:
[1] = tested on: wild-type (non-transfected) CHO cells; experiment: [35S]GTPγS binding at wild-type; format: biochemical, Chinese hamster
Outline: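 Membranes were incubated 60 min with 50 µM GDP and agonist. They were then incubated with 500 pM [³⁵S]GTPγS for 20 min at 30°C in 100 mM NaCl, 20 mM Na-HEPES, 10 mM MgCl₂ (pH 7.4) with 1 mM DTT, about 10 µg protein per sample. Non-specific binding was taken with 1 µM GTPγS. Read-out was filtration and scintillation counting.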

[2] = biological target: T1, M2 receptor-G-protein complex (Homo sapiens, UniProt P08172); format: binding; conditions: for reduction of agonist affinity by GDP (factor of cooperativity β): Eqn 8, GDP-less membranes, 1 nM [3H]NMS
T1 sequence (P08172 1-466): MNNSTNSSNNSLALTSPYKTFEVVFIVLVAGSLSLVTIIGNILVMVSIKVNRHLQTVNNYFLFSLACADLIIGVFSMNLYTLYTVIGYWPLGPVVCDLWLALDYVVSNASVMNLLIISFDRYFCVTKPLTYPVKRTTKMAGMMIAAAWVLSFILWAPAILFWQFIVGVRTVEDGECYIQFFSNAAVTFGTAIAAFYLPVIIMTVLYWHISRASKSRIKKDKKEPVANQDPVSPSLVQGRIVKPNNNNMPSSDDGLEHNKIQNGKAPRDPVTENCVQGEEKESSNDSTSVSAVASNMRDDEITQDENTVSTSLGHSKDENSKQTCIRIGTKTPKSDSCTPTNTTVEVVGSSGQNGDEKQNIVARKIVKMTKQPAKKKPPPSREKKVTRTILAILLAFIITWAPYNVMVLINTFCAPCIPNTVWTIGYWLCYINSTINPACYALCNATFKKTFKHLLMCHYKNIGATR

Gs/olf G-proteins [3] = biological target: T2, Gs/olf G-proteins (Homo sapiens, UniProt P08172); experiment: biochemical; format: biochemical, Chinese hamster; conditions: Gs/olf
T2 sequence (P08172 1-466): T1 sequence (P08172 1-466)

[4] = biological target: T3, human M2 muscarinic receptor (Homo sapiens, UniProt P08172); experiment: Agonist-stimulated [35S]GTPγS binding to membranes from M2 CHO cells; format: biochemical; conditions: for nH: Hill coefficient, Eqn 2
T3 sequence (P08172 1-466): T1 sequence (P08172 1-466)

[5] = tested on: G-proteins in GDP-less membranes of CHO-M2 cells; experiment: Kinetics of [35S]GTPγS binding to GDP-less membranes; set-up: species or system Chinese hamster; conditions: for Beq of [35S]GTPγS: GDP-less membranes
Outline: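 GDP-less CHO-M2 membranes, 30°C. Association of 1 nM [³⁵S]GTPγS was measured after 20 min pre-incubation with buffer or 100 µM agonist, ±50 µM GDP. For dissociation, membranes were preloaded 90 min with 1 nM [³⁵S]GTPγS ±50 µM GDP, then chased with 1 µM GTPγS alone or with agonist. Filtration on glass-fibre filters, scintillation counting. Three experiments in quadruplicate; exponential association/dissociation fits.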

Gq/11 G-proteins [6] = biological target: T4, Gq/11 G-proteins (Homo sapiens, UniProt P08172); experiment: [35S]GTPγS binding to Gq/11 G-proteins; format: biochemical, Chinese hamster; conditions: Gq/11
T4 sequence (P08172 1-466): T1 sequence (P08172 1-466)

[7] = tested on: G-proteins in GDP-less membranes of CHO-M2 cells; experiment: Kinetics of [3H]GDP binding to GDP-less membranes; set-up: species or system Chinese hamster
Outline: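 GDP-less CHO-M2 membranes, 30°C. Association of 500 nM [³H]GDP was measured after 20 min pre-incubation with buffer, 10 or 100 µM agonist, or 0.1 µM antagonist. For dissociation, membranes were prelabelled with 500 nM [³H]GDP for 180 min, then chased with 50 µM GDP alone or with ligand. Slow and fast rate constants came from biphasic fits.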

Gi/o G-proteins [8] = biological target: T5, Gi/o G-proteins (Homo sapiens, UniProt P08172); experiment: biochemical; format: biochemical, Chinese hamster; conditions: Gi/o
T5 sequence (P08172 1-466): T1 sequence (P08172 1-466)

Gs/olf G-proteins [9] = biological target: T2, Gs/olf G-proteins; experiment: biochemical; format: binding, Chinese hamster; conditions: Gs/olf; for pα: cooperativity between agonist and [3H]GDP binding
Gq/11 G-proteins [10] = biological target: T4, Gq/11 G-proteins; format: binding, Chinese hamster; conditions: Gq/11; for pα: cooperativity between agonist and [3H]GDP binding
[11] = biological target: T1, M2 receptor-G-protein complex; format: binding; conditions: for factor of cooperativity α between binding of [3H]GDP and agonist (pα): 10 µM [3H]GDP, GDP-less membranes, n=3
Gs/olf G-proteins [12] = experiment: Kinetics of 500 nM [3H]GDP binding to Gs/olf G-proteins; set-up: species or system Chinese hamster
Gi/o G-proteins [13] = biological target: T5, Gi/o G-proteins; experiment: biochemical; format: binding, Chinese hamster; conditions: Gi/o; for pα: cooperativity between agonist and [3H]GDP binding
Gi/o G-proteins [14] = experiment: Kinetics of 500 nM [3H]GDP binding to Gi/o G-proteins; set-up: species or system Chinese hamster
[15] = biological target: T3, human M2 muscarinic receptor; experiment: Competition of agonists with 1 nM [3H]NMS binding; conditions: for pKi: monophasic
[16] = tested on: G-proteins in GDP-less membranes of CHO-M2 cells; experiment: Equilibrium [3H]GDP binding to GDP-less membranes; set-up: species or system Chinese hamster
Outline: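 GDP-less membranes from CHO-M2 cells were made by treatment with 1 M ammonium sulphate for 3 h at 4°C, then renatured 1 h in 20% glycerol. Incubation was 5 h at 30°C in 100 mM NaCl, 20 mM Na-HEPES, 10 mM MgCl₂ (pH 7.4) with 1 mM DTT. Assays were homologous competition at 1 or 5 µM [³H]GDP, plus saturation. Non-specific binding was taken with 50 µM GDP. Three experiments, quadruplicate; Hill-equation fits.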

[17] = 100 µM carbachol, presence of 50 µM GDP
[18] = equilibrium dissociation constant of agonist, Eqn 7

## C[N+](C)(C)CCOC(N)=O [Carbachol]
[1]
  effect on [35S]GTPγS binding: no effect
[2]
  reduction of agonist affinity by GDP (factor of cooperativity β): 200 fold
Gs/olf G-proteins [3]
  EMAX: 1.82 ± 0.05 fold increase over basal binding
[4]
  maximal increase of [35S]GTPγS binding (Emax): threefold
  nH: 0.81 ± 0.05
[5]; 100 µM carbachol, absence of GDP
  effect on kinetics of [35S]GTPγS binding: did not change
[5]; [17]
  effect on rate of dissociation of [35S]GTPγS: no effect
  increase of equilibrium binding of [35S]GTPγS: fourfold
[5]; 50 µM GDP +100 µM carbachol
  Beq of [35S]GTPγS: 4.85 ± 0.19 ^*a fmol·µg^−1protein
[5]; no GDP, +100 µM carbachol
  Beq of [35S]GTPγS: 5.70 ± 0.25 fmol·µg^−1protein
Gq/11 G-proteins [6]
  EMAX: 1.61 ± 0.02 fold increase over basal binding
[7]; 10 µM carbachol
  slowing of [3H]GDP association, faster fraction: twofold
Gi/o G-proteins [8]
  EMAX: 2.89 ± 0.06 fold increase over basal binding
Gs/olf G-proteins [9]
  pα: −1.2 ± 0.1
Gq/11 G-proteins [10]
  pα: −0.85 ± 0.09
[11]
  factor of cooperativity α between binding of [3H]GDP and agonist (pα): −2.3 ± 0.2
Gs/olf G-proteins [12]; 10 µM carbachol
  Beq of [3H]GDP: 0.43 ± 0.02 fmol·µg^−1 protein
  decrease of [3H]GDP equilibrium binding: 1.9 fold
Gs/olf G-proteins [12]; 100 µM carbachol
  Beq of [3H]GDP: 0.10 ± 0.01 fmol·µg^−1 protein
  decrease of [3H]GDP equilibrium binding: 8.1 fold
Gs/olf G-proteins [12]; 10 and 100 µM carbachol
  effect on [3H]GDP binding association rate: no effect
Gi/o G-proteins [13]
  pα: −2.3 ± 0.2
Gi/o G-proteins [14]; 10 µM carbachol
  Beq1 of [3H]GDP: 1.7 ± 0.2 fmol·µg^−1 protein
  decrease of [3H]GDP equilibrium binding: 1.8 fold
  f2 of [3H]GDP dissociation: 38 ± 4%
Gi/o G-proteins [14]; 100 µM carbachol
  Beq1 of [3H]GDP: 0.35 ± 0.03 fmol·µg^−1 protein
  decrease of [3H]GDP equilibrium binding: ninefold
  f2 of [3H]GDP dissociation: 36 ± 5%
  slowing of association of [3H]GDP in comparison to fast sites: 12 fold

## C[N+](C)(C)Cc1ccco1 [Furmethide]
[2]
  reduction of agonist affinity by GDP (factor of cooperativity β): 250 fold
Gs/olf G-proteins [3]
  EMAX: 1.70 ± 0.02 fold increase over basal binding
  pEC50: 4.76 ± 0.03
[4]
  maximal increase of [35S]GTPγS binding (Emax): 3.1 fold increase
  nH: 0.82 ± 0.05
[4]; 500 pM [35S]GTPγS, 50 µM GDP
  EMAX [fold over basal]: 3.12 ± 0.08 fold over basal
[4]; read-out: half-effective concentrations (EC50), stimulation of [35S]GTPγS binding
  EC50: 7 µM
Gq/11 G-proteins [6]
  EMAX: 1.20 ± 0.01 fold increase over basal binding
  pEC50: 4.72 ± 0.06
Gi/o G-proteins [8]
  EMAX: 2.95 ± 0.09 fold increase over basal binding
  pEC50: 5.34 ± 0.10
Gs/olf G-proteins [9]
  pα: −1.0 ± 0.1
Gs/olf G-proteins [9]; [18]
  pKA: 7.10 ± 0.05
Gq/11 G-proteins [10]
  pα: −0.32 ± 0.05
Gq/11 G-proteins [10]; [18]
  pKA: 7.17 ± 0.06
[11]
  factor of cooperativity α between binding of [3H]GDP and agonist (pα): −2.4 ± 0.3
[15]; +1 µM GTPγS
  pKi: 4.76 ± 0.05
[15]; +50 µM GDP
  pKi: 4.77 ± 0.05
[15]; Control (crude membranes)
  pKi high: 7.12 ± 0.09
  pKi low: 4.78 ± 0.08
[15]; Control (crude membranes), fraction of receptors in low-affinity state
  flow[%]: 50 ± 9%
[15]; GDP-less membranes
  flow[%]: 9.6 ± 3.8 %
  pKi high: 7.77 ± 0.08
  pKi low: 4.87 ± 0.09
Gi/o G-proteins [13]
  pα: −2.4 ± 0.2
Gi/o G-proteins [13]; [18]
  pKA: 7.13 ± 0.05

## Nc1nc2c(ncn2[C@@H]2O[C@H](COP(=O)(O)OP(=O)(O)O)[C@@H](O)[C@H]2O)c(=O)[nH]1 [GDP, guanosine diphosphate]
[2]; GDP-less membranes
  factor of cooperativity α between [3H]NMS and GDP: 1
[2]; absence of agonist
  effect of GDP on [3H]NMS binding: no effect
[5]; 50 µM GDP
  Beq of [35S]GTPγS: 1.21 ± 0.12 fmol·µg^−1protein
[5]; addition of 50 µM GDP
  decrease of equilibrium binding of [35S]GTPγS: 4.7 fold
  effect on rate of dissociation of [35S]GTPγS: did not change
  slowing of rate of association of [35S]GTPγS: 3.2 fold
[7]; 500 nM [3H]GDP, no ligand
  koff fast: 0.073 min⁻¹
  sites with koff slow: 40%
[11]; Eqn 7, all four agonists, mean ± SD, n=12
  equilibrium dissociation constant for [3H]GDP (pKA): 5.51 ± 0.05
Gs/olf G-proteins [12]; Control
  Beq: 0.81 ± 0.04 fmol·µg^−1 protein
  koff: 0.067 ± 0.007 min⁻¹
[16]; read-out: IC50, homologous competition, 1 µM [3H]GDP
  IC50: 4.48 µM
[16]; read-out: IC50, homologous competition, 5 µM [3H]GDP
  IC50: 8.55 µM
[16]; read-out: KD for [3H]GDP from homologous competition
  Kd: 3.49 µM
[16]; read-out: KD, saturation binding, 0.3 to 10 µM [3H]GDP
  Kd: 3.47 ± 0.03 µM
Gi/o G-proteins [14]; Control
  Beq1: 2.1 ± 0.2 fmol·µg^−1 protein
  Beq2: 1.1 ± 0.1 fmol·µg^−1 protein
  f2: 37 ± 5%
  koff1: 0.35 ± 0.03 min⁻¹
  koff2: 0.040 ± 0.004 min⁻¹
Gi/o G-proteins [14]; control conditions (absence of carbachol), n=3
  Beq, mono-exponential fit: 2.8 ± 0.3 fmol·µg·prot^−1
